Active and inactive are the calls of the source. The calls are words filed in the database; no cut-off is given here.

For series [1], the target named is T1, Glucagon receptor (Homo sapiens, UniProt P47871). The series can be described thus: Displacement of [125I]glucagon from human glucagon receptor expressed in CHO cell membranes. In a few lines: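 Binding: displacement of [125I]glucagon from human GCGR in membranes prepared from a CHO cell line stably expressing hGCGR; IC50 reported in nM.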
Series [2] has as its target T2, Gastric inhibitory polypeptide receptor (Homo sapiens, UniProt P48546).
T2 sequence (P48546 whole entry): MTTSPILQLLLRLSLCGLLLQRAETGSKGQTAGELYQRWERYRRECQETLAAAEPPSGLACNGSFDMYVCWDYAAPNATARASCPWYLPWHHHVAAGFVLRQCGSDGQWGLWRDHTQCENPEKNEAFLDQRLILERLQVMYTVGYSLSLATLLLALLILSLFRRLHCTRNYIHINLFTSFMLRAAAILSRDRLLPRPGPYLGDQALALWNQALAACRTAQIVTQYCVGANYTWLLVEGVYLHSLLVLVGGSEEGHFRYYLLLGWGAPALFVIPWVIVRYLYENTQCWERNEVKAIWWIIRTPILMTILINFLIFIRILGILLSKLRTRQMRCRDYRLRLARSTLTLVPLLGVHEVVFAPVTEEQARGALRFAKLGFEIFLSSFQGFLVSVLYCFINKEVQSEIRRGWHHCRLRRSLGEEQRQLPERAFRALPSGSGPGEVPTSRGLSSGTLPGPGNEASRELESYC
The series can be described thus: Antagonist activity against human glucose dependent insulinotropic peptide receptor by cAMP accumulation assay. It counts as functional. Summed up:
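Selectivity counter-screen: cAMP production measured in CHO cells expressing human GIPR; IC50 (potency) determined.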
On the technique in general: Changes in cAMP serve as a functional read-out for many G protein-coupled receptors.

Series [3] can be described thus: Half life in Wistar rat at 0.5 mg/kg, iv or 2 mg/kg, po. Type of series: ADME, organism-based. The note with it: in vivo. In a few lines:
(§1)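 Wistar rats given 0.5 mg/kg iv and 2 mg/kg po; plasma concentration–time profiles used to derive plasma clearance, steady-state volume of distribution, half-life and dose-normalized AUC (µM·h·kg/mg).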

A short description of series [4]: Oral bio availability in Wistar rat 2 mg/kg. Conditions: in vivo. It counts as ADME, organism-based. In a few lines:
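Oral bioavailability from Wistar rats dosed 2 mg/kg po with 0.5 mg/kg iv reference dose; F (%) from plasma exposure.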

Series [5] is filed under the species Homo sapiens. The series can be described thus: Selectivity index, ratio of IC50 for human glucose dependent insulinotropic peptide receptor to IC50 for human glucagon receptor.
A short description of series [6]: Plasma clearance in Wistar rat at 0.5 mg/kg, iv or 2 mg/kg, po. It counts as ADME, organism-based. Summed up: as §1
The subject of series [7] is Rattus norvegicus. The series can be described thus: Dose normalized AUC in Wistar rat at 0.5 mg/kg, iv or 2 mg/kg, po. Type of series: ADME, organism-based. The note with it: in vivo. In a few lines:
as §1

Series [8] deals with T1, Glucagon receptor. The series can be described thus: Antagonist activity against human glucagon receptor expressed in CHO cells assessed as reduction in glucagon-induced cAMP production. Type of series: functional, cell-based.
Series [9] can be described thus: Volume of distribution at steady state in Wistar rat at 0.5 mg/kg, iv or 2 mg/kg, po. Type of series: ADME, organism-based. The note with it: in vivo, read-out: Vdss. Summed up: as §1
Series [10] deals with Mus musculus. The series can be described thus: Reduction in glucagon-induced glucose excursion in glucagon receptor humanized mouse model of acute glucagon challenge model at 1 to 10 mg/kg, po dosed 1 hr before glucagon challenge. It counts as functional, organism-based. In a few lines: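 hGCGR-humanized mice given compound orally at 1, 3 or 10 mg/kg one hour prior to IP glucagon (15 µg/kg); blood glucose followed as change from time 0.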

A short description of series [11]: Drug level in glucagon-induced glucose excursion in glucagon receptor humanized mouse model of acute glucagon challenge model at 3 mg/kg, po dosed 1 hr before glucagon challenge and measured after 60 mins post dose. Type of series: ADME, organism-based. Conditions: in vivo, read-out: Drug uptake. Summed up: (§2)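 Glucagon-receptor-humanized (hGCGR) mice dosed orally at 1, 3 or 10 mg/kg one hour before IP glucagon challenge (15 µg/kg); drug level measured at 60 min.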

Series [12] can be described thus: Drug level in glucagon-induced glucose excursion in glucagon receptor humanized mouse model of acute glucagon challenge model at 1 mg/kg, po dosed 1 hr before glucagon challenge and measured after 60 mins post dose. Type of series: ADME, organism-based. The note with it: in vivo, read-out: Drug uptake. In a few lines:
as §2

Series [13] is described as follows: Drug level in glucagon receptor humanized ob/ob mouse acute model at 3 mg/kg, po after 3 hrs. It counts as ADME, organism-based. Conditions: in vivo, read-out: Drug uptake.
Series [14] deals with Mus musculus. The series can be described thus: Reduction in blood glucose levels in glucagon receptor humanized ob/ob mouse acute model at 3 mg/kg, po after 1 to 6 hrs. Type of series: functional, organism-based. In a few lines: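 hGCGR ob/ob mice (N = 10–12 per group) dosed orally at 3 mg/kg at 0 h with food removed at 0 h; ambient blood glucose monitored over 6 h versus vehicle control, significance at each time point.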

Series [15] in a line: Drug level in glucagon receptor humanized ob/ob mouse acute model at 3 mg/kg, po after 1 hrs. The note with it: in vivo, read-out: Drug uptake. Type of series: ADME, organism-based.
Series [16] can be described thus: Drug level in glucagon-induced glucose excursion in glucagon receptor humanized mouse model of acute glucagon challenge model at 10 mg/kg, po dosed 1 hr before glucagon challenge and measured after 60 mins post dose. Conditions: in vivo, read-out: Drug uptake. It counts as ADME, organism-based. Summed up: as §2

T1 sequence (P47871 whole entry): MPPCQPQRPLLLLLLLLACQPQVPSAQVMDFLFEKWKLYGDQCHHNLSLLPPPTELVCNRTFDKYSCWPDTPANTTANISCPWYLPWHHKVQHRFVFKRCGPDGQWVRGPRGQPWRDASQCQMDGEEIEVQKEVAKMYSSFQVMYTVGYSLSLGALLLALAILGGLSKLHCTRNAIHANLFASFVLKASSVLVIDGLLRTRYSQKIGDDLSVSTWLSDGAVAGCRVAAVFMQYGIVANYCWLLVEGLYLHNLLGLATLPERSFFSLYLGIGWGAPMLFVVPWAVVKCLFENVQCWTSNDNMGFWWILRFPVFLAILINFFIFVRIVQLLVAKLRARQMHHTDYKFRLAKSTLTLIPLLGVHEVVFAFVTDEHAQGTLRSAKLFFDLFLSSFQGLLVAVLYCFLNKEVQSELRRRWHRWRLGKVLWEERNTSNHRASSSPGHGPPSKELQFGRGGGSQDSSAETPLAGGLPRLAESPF

For the compound `CCCCC(c1ccc(C(=O)NCCC(=O)O)cc1)n1nc(-c2cc(C(F)(F)F)ccc2OC)c2ccc(-c3ccc(OC)cc3)cc21` (stereo not drawn), the values for the IC50 in [1], in series [2] and in [8] were 1.9 nM, 1100 nM and 14 nM, respectively. The same compound had a half-life in series [3] of 6.4 h. Further, in [4], the bioavailability worked out at 27%. In addition, the Ratio IC50 in series [5] came out at 79. In series [6], this compound registered a clearance of 1.7 mL/min/kg. In series [7], the AUC/dose is 4 µM·kg·h/mg. Besides, the Vd in series [9] was determined as 0.67 L/kg.
Turning to `CCCCC(c1ccc(C(=O)NCCC(=O)O)cc1)n1nc(-c2cc(C(F)(F)F)ccc2OC)c2ccc(-c3ccc(C)cc3)cc21` (stereo not drawn), the IC50 came to 2.6 nM in series [1], 1000 nM in series [2] and 6.6 nM in [8]. The half-life in series [3] was 4 h. The bioavailability in series [4] was 17%. Further, the Ratio IC50 in [5] amounted to 150. The clearance in series [6] worked out at 3.9 mL/min/kg. The compound also gave an AUC/dose in series [7] of 1.2 µM·kg·h/mg. Moreover, in series [9], the Vd amounted to 1 L/kg.
Consider `CCCCC(c1ccc(C(=O)NCCC(=O)O)cc1)n1nc(-c2cc(C(F)(F)F)ccc2OC)c2ccc(-c3ccc(OC(F)(F)F)cc3)cc21` (stereo not drawn), for which the IC50 in series [1] worked out at 0.8 nM; in [2], 750 nM; in series [8], 8 nM. Also, the half-life in [3] is 4.7 h. The compound further returned a bioavailability in series [4] of 9%. Also, the Ratio IC50 in series [5] amounted to 94. This compound also had a clearance in [6] of 7.5 mL/min/kg. For the same compound, the AUC/dose in series [7] was 0.3 µM·kg·h/mg. Further, the Vd in [9] came to 0.72 L/kg.
Consider `COc1ccc(C(F)(F)F)cc1-c1nn(C(C)c2ccc(C(=O)NCCC(=O)O)cc2)c2cc(-c3ccc(C)cc3)ccc12` (stereo not drawn), for which the IC50 was 2.6 nM in series [1], 1300 nM in [2] and 7.6 nM in [8]. The inhibition result in series [10] and in series [14] was “Active” in each case. For the same compound, the half-life in series [3] was 1.5 h. In addition, in [4], the bioavailability was 44%. Further, the concentration at 1 h turned out to be 500 nM in series [11], 180 nM in series [12], 400 nM in series [15] and 2540 nM in series [16]. In [5], the Ratio IC50 was determined as 170. The clearance in [6] was 6.3 mL/min/kg. Besides, in [7], the AUC/dose was found to be 2 µM·kg·h/mg. Further, the Vd in series [9] is 0.65 L/kg. Further, the concentration at 3 h in [13] is 280 nM.

As a reminder, the IC50 is the concentration that gives 50% inhibition. For orientation: half-life means how long it takes for the measured level to halve. Low values mean rapid decline, high ones slow decline. One may read the bioavailability as the share of a dose that reaches the circulation, judged against a reference dose that is usually intravenous.

The values are drawn from ChEMBL document CHEMBL3616402, “A novel series of indazole-/indole-based glucagon receptor antagonists” (Bioorg Med Chem Lett, 2015).
